Experimental data reported in PubChem BioAssay AID624038 (The Scripps Research Institute Molecular Screening Center, 2012).
Where “and” joins values, the source holds several entries; their conditions need not be identical. Equal entries are not always repeated. In all, about 360,000 compounds went through this assay and about 1,100 (0.31%) were called active.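 How the source made its calls: active means activation above the run cutoff, the mean activation of all test compounds plus 3 SD (cut at about 18% in these data); inactive means the rest.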 For the sample, actives were picked, then their nearest neighbours and some compounds at random. The source holds several records for some structures; these can differ, active in one and inactive in another.

Target: Muscarinic acetylcholine receptor M5 (Homo sapiens) (UniProt P08912)
Assay: human M5 muscarinic receptor positive allosteric modulators, primary screen, CHO-K1 cells, Fluo-8 calcium fluorescence (AID 624038)
Details: CHO-K1 hM5, Fluo-8 calcium, ACh EC20 PAM; at 3 µM; stronger effect = higher value; 0% = ACh EC20, 100% = ACh EC100
Procedure, shortened: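 Replicates: One well per compound, no replicates | System: Human M5 receptor in CHO-K1 cells | Benchmarks: Low control EC20 acetylcholine (0%), high control EC100 acetylcholine (100%) | Probe or stimulus: Acetylcholine, EC20 level | Times: Fluo-8 loading 80 min at 37 °C plus 30 min room temperature | Signal: Intracellular calcium via Fluo-8 fluorescence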

Sequence of Muscarinic acetylcholine receptor M5 (Homo sapiens) (P08912 whole entry, looked up): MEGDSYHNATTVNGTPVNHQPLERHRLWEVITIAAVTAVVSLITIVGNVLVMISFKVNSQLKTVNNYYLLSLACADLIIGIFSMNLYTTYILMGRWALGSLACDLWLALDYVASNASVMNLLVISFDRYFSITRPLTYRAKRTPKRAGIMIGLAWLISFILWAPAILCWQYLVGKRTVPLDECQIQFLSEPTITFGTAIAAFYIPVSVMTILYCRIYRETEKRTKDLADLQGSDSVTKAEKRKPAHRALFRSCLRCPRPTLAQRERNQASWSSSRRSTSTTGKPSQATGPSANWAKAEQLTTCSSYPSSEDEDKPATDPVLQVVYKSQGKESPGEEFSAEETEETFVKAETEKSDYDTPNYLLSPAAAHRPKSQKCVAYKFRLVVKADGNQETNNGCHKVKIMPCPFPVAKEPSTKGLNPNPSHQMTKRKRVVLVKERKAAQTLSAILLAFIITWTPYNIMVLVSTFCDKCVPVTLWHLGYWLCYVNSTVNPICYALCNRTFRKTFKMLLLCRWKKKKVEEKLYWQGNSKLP

SMILES | activation
CCOC(=O)C1CCN(Cc2ccc(-c3ccccc3)cc2)CC1 | -6.76% (inactive)
Cc1c(C(=O)NCC2CC2)sc(=O)n1Cc1cccc(F)c1 | 2.84% (inactive)
CCOc1ccc(N2C(=O)CC(N(CCc3ccc(OC)c(OC)c3)C(=S)Nc3ccccc3)C2=O)cc1 (configuration not stated) | 21.9% (active)
O=C(COc1ccc(Cl)cc1)NCCS(=O)(=O)N1CCN(c2ccc(F)cc2)CC1 | -8.06% (inactive)
COc1ccccc1C(=O)NC(=S)Nc1ccc(N2CCOCC2)cc1 | 4.29% (inactive)
C/C(=N\NC(=S)NC(C)C)c1ccc(C(C)(C)C)cc1 | 8.71% (inactive)
Cn1nccc1NC(=O)CC(CC(=O)O)c1ccccc1 (configuration not stated) | -3.88% (inactive)
CCCCCNC(=O)C1C(=O)Nc2ccccc2C(=O)N1C(C)(C)C (configuration not stated) | 7.08% (inactive)
O=C(NNC(=O)C1CCN(c2ncccn2)CC1)c1ccccc1 | 26.2% (active)
CCCNC(=O)COc1coc(CN2CCN(Cc3ccccc3)CC2)cc1=O | -3.51% (inactive)
C=CCOC(=O)c1ccccc1C(=O)OCC=C | 0.16% (inactive)
CCCCNC(=O)OC1CC2CC1[C@H]1CCCCN1C2=O (some centres not stated) | 0.25% (inactive)
CCN(Cc1ccccc1)C(=O)Cc1ccc(OC)c(S(=O)(=O)N2CCOCC2)c1 | 0.97% (inactive)
Cc1ccc(CNC(=O)CCN2C(=O)[C@@H]3Cc4ccccc4CN3C2=O)cc1 | -3.61% (inactive)
CCOC(=O)C1CCCN(C(=O)c2ccc(C)c(F)c2)CC1 (configuration not stated) | 0.17% (inactive)
CCc1nn(CCCC(=O)NCc2ccc(C)cc2)c(=O)c2cc3occc3n12 | 2.21% (inactive)
O=C(CN1C(=O)NC(Cc2ccccc2)(Cc2ccccc2)C1=O)NCC1CCCCC1 | -4.45% (inactive)
Cc1ccc(S(=O)(=O)NNC(=O)/C=C/c2cccc(F)c2)cc1 | -0.46% (inactive)
CCCCc1ccc(NC(=O)NCc2cccnc2)cc1 | 2.66% (inactive)
Cc1ccc(S(=O)(=O)N(C)C)cc1NC(=O)CN1c2cccc3cccc(c23)S1(=O)=O | -2.16% (inactive)
Cc1cc(C)nc(-n2nc(C)cc2NC(=O)c2ccc(F)cc2F)n1 | 3.36% (inactive)
CCCC(C)n1[nH]c(=O)c2c(C)cc(C)nc21 (configuration not stated) | 4.59% (inactive)
C[C@H]1CC[C@]2(O[C@@H](CCO)C[C@@H](O)[C@@H]2O)O1 | 5.16% (inactive)
CCN(Cc1ccccc1)S(=O)(=O)c1cc2c3c(c1)CCN3C(=O)CC2 | 3.77% (inactive)

SMILES | activation
Cc1c(C(=O)Nc2cccc(-c3nnc4n3CCCCC4)c2)oc2ccccc12 | -11.2% (inactive)
O=C(CCn1c(=O)oc2ccccc21)Nc1ccon1 | 3.01% (inactive)
Cc1cc(C)c2nc(N(CCN(C)C)C(=O)/C=C/c3cccs3)sc2c1 | 18.8% (active)
Cc1ccc2oc(=O)c3cnn(CC(=O)N4CCN(c5ccccn5)CC4)c3c2c1 | -15.1% (inactive)
COCCNC(=O)C1CCCN(Cc2ccccc2Cl)CC1 (configuration not stated) | 0.83% (inactive)
COC(=O)Cc1nc2c(N)nc(N)nc2[nH]c1=O | 5.33% (inactive)
CN(C)/C(=N\OC(=O)c1ccccc1)c1nonc1N | -4.7% (inactive)
CCOc1ccc(OCc2cccc(C(=O)N(CC)CC)c2)cc1 | -1.6% (inactive)
Cc1ccc(-c2nnc(CN3CCN(C)CC3)o2)cc1 | 5.27% (inactive)
CC1(C(=O)NS(=O)(=O)c2ccc(Cl)cc2)CCN1C(=O)CC1CCCC1 (configuration not stated) | 0.43% (inactive)
Cc1cc(N2CCCC2)ccc1NC(=O)COc1ccc(Cl)cc1 | -6.11% (inactive)
COC(=O)c1cccc([N+](=O)[O-])c1CS(=O)(=O)c1ccc(C)cc1 | -5.08% (inactive)
CN(Cc1ccccc1)C(=O)[C@@H]1CCCN1C(=O)[C@@H]1CCCN1C(=O)c1c(F)cccc1F | -3.49% (inactive)
CC(C)C(=O)N1CCN(CCN=CC2=C(O)CC(c3ccco3)CC2=O)CC1 (configuration not stated) | 18.8% (active) and 2.37% (inactive)
CC(C)(C)n1nnnc1C(c1ccc2ncccc2c1)N1CCSCC1 (configuration not stated) | -6.68% (inactive)
CCOC(=O)c1c(C)[nH]c(C(=O)NCCN2CCOCC2)c1C | -4.21% (inactive)
CCC(C)NC(=O)c1ccccc1NC(=O)c1ccccc1N(C)S(C)(=O)=O (configuration not stated) | 2.75% (inactive)
Cc1cc(C)n(-c2ccc3nncn3n2)n1 | 0.99% (inactive)
CCNc1nc(NCC)nc(N(C)n2cnnc2)n1 | 1.44% (inactive)
O=C(CCC(=O)n1ncc2ccccc21)NCc1ccccc1Cl | -1.46% (inactive)
Cc1ccc(C)c(N2CCN(C(=O)CCc3nc(-c4cccc(C(F)(F)F)c4)no3)CC2)c1 | -0.63% (inactive)
CCCCNC(=O)c1ccccc1NC(=O)C1=C(C)OCCS1 | -4.46% (inactive)
NC1=C([N+](=O)[O-])C(c2ccccc2)C2=C(CCCC2=O)O1 (configuration not stated) | 23.6% (active)
CCSc1nc2sc3c(c2c(=O)n1-c1ccc(C)cc1)CCN(C)C3 | -1.06% (inactive)

SMILES | activation
COCCNc1nc(N)c([N+](=O)[O-])c(NCCO)n1 | -6.19% (inactive)
Cc1nn(Cc2ccc(Cl)c(Cl)c2)c(C)c1NC(=O)c1cc(C2CC2)on1 | -11.4% (inactive)
CC(C)CN1CCNC(=O)C1CC(=O)N(C)CC1CCOCC1 (configuration not stated) | 1.55% (inactive)
CCC(C(=O)NCc1ccc(OC)cc1)n1nc(C)n2c(cc3occc32)c1=O (configuration not stated) | 18.4% (active)
COc1cccc(OC)c1C(=O)Nc1ccc(N2CCCCC2)cc1 | 20.9% (active)
Cc1ccc2nc3c(cc(C(=O)NCCc4ccccc4)c(=N)n3CC3CCCO3)c(=O)n2c1 (configuration not stated) | 2.81% (inactive)
Cc1ccc(C(=O)NC(C)c2ccccc2)cc1Br (configuration not stated) | -0.29% (inactive)
COc1ccc(Br)cc1CN1CCN(C(=O)c2cccc(OC)c2OC)CC1 | 2.23% (inactive)
CCc1nnc(NS(=O)(=O)c2ccc(NC(=O)c3cccc(OC(F)(F)C(F)F)c3)cc2)s1 | 18.4% (active)
CCNC(=O)CC1C(=O)N(c2ccc(F)cc2)C(=O)N1Cc1cccs1 (configuration not stated) | -0.18% (inactive)
CCCC(C)NC(=O)C1CCN(C(=O)C2CC(=O)N(c3ccc(C)cc3)C2)CC1 (configuration not stated) | 1.21% (inactive)
CC(C)Cn1c(=O)c2ccccc2n2c(CCC(=O)NCc3ccccn3)nnc12 | -4.54% (inactive)
CCCCNC(=O)c1ccccc1NC(=O)c1ccccc1N(C)S(C)(=O)=O | 21.6% (active)
CCc1nnc(NS(=O)(=O)c2ccc(NC(=S)NC(=O)/C=C/c3cccs3)cc2)s1 | 2.07% (inactive)
CCCCCCN1CCN(C2CN(Cc3cn(CCCCCC)nn3)S(=O)(=O)C2)CC1 (configuration not stated) | 0.04% (inactive)
O=C(Nc1cccc(C(=O)O)c1)/C(=C\c1ccccc1)NC(=O)c1ccc(Br)o1 | -2.27% (inactive)
Cc1nc2sc(C(c3ccco3)N3CCC4(CC3)OCCO4)c(O)n2n1 (configuration not stated) | 5.68% (inactive)
CSc1ncc(Sc2ccccc2)c(C(=O)O)n1 | 23.2% (active)
Cc1ccc(-c2cccc([C@H]3[C@@H]4C=CC[C@@H](C)[C@@H]4C(=O)N3Cc3ccccc3)c2)cc1 | -3.69% (inactive)
COCCNC(=O)C1CCN(C(=O)C2CC(=O)N(c3ccc(C)cc3)C2)CC1 (configuration not stated) | 19.9% (active)
Cc1ncn(C23CC4CC(CC(O)(C4)C2)C3)n1 | 19.2% (active)
Cc1cc(C)n(-c2cc(Oc3ccccc3)ncn2)n1 | 34.2% (active)
COc1ccc(NS(=O)(=O)c2ccc(C)c(C(=O)N(C)Cc3ccc(OC)cc3OC)c2)cc1 | -3.1% (inactive)
Cc1c(-c2ccccc2)nc(N)c(C#N)c1-c1cccs1 | -5.86% (inactive)
